pIC50, pKi: −log10 of the molar value. Active and inactive are the calls of the source. No cut-off for these calls is given here.
Experiments:
Influenza A virus [1] = assay: Antiviral activity against Influenza A virus (A/Puerto Rico/8/1934(H1N1)) infected in C57BL/6J mouse assessed as increase in mouse survival at 8 mg/mouse/day, ip qd treated up to day 2 starting at 5 to 10 mins post infection measured at day 12; type: functional, organism-based
In short: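 Intranasal A/PR/8/34 challenge at 500 PFU in female C57BL/6J mice, 5–6 weeks old, under ketamine/xylazine. Dosing was i.p. once daily on days 0, 1 and 2, starting 5–10 min post-inoculation; 1 mg/mouse is 50 mg/kg and 8 mg/mouse is 400 mg/kg. There were 10 mice per group, with saline vehicle. Survival and body weight were scored daily, with 20% weight loss as the mortality endpoint.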

Influenza A virus [2] = assay: Antiviral activity against Influenza A virus (A/Puerto Rico/8/1934(H1N1)) infected in C57BL/6J mouse assessed as recovery of weight loss at 8 mg/mouse/day, ip qd […] starting at 5 to 10 mins post infection measured up to day 12; type: functional, organism-based
Influenza A virus [3] = assay: Antiviral activity against Influenza A virus (A/Puerto Rico/8/1934(H1N1)) infected in C57BL/6J mouse assessed as decrease in viral load in bronchoalveolar lavage at 8 mg/mouse/day, ip qd treated up to day 2 starting at 5 to 10 mins post infection relative to control; type: functional
In short: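 Female C57BL/6J mice, 5–6 weeks old, were anaesthetised with ketamine/xylazine (43/5 mg/kg) and inoculated intranasally with A/PR/8/34 at 500 PFU. Treatment was i.p. once daily on days 0, 1 and 2, starting 5–10 min after inoculation; 1 mg/mouse is 50 mg/kg and 8 mg/mouse is 400 mg/kg. BAL infectious titre was measured by plaque assay against saline-treated mice.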

Influenza A virus [4] = assay: Stabilization of Influenza A virus nucleoprotein assessed as melting temperature at 5 to 15 uM measured for 10 mins
MDCK = assay: Inhibition of nucleoprotein/polymerase acidic protein (1 to 27 residues) interaction in Influenza A virus (A/WSN/1933 (H1N1)) infected in MDCK cells by Western blot analysis; type: cell-based
In short: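 MDCK cells were infected with A/WSN/33 at MOI 2 for 18 h and lysed in PBS with protease inhibitors and 0.5% NP40 by freezing; nucleic acids were not digested. Streptavidin beads loaded with 250 µM biotinylated PA(1-27) were incubated with the lysate 18 h at 4 °C, with or without compound. Bound NP was detected by anti-NP monoclonal western blot.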

[5] = Cytotoxicity against MDCK cells assessed as reduction in cell viability after 48 hrs by trypan blue staining based method; parameters: species or system Canis lupus familiaris; details: dog
In short: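 MDCK cells, 3.2 x 10^5 per well, were grown 24 h and then exposed to serial compound dilutions under the same conditions as the MTT test. At 48 h, cells were washed, trypsinised and stained with Trypan blue, and viable and dead cells were counted by phase-contrast microscopy.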

[6] = Safety index, ratio of compound CC50 to naproxen CC50 for MDCK cells by MTT assay; type: ADME, cell-based, Canis lupus familiaris; details: dog
Influenza A virus [7] = assay: Antiviral activity against pandemic Influenza A virus (A/Netherlands/602/09(H1N1)) infected in MDCK cells at MOI of 10^-3 assessed as decrease in viral load after 18 hrs by immunofluorescence analysis; type: functional, organism-based
[8] = Selectivity index, ratio of CC50 for MDCK cells to IC50 for pandemic Influenza A virus (A/Netherlands/602/09(H1N1)) infected in MDCK cells at MOI of 10^-3 after 18 hrs; type: toxicity, cell-based; details: dog, read-out: Ratio CC50/IC50
Influenza A virus [9] = assay: Stabilization of Influenza A virus nucleoprotein assessed as melting temperature at 5 to 15 uM measured for 5 mins
In short: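 Recombinant NP, over 80% monomeric, was used at 5–15 µM with compound at a 1:1 ratio in 20 mM Tris pH 7.4, 50 mM NaCl. Mean size was followed by dynamic light scattering (10 scans over 5 min per point) while heating at 1 °C/min up to 70–80 °C. Tm was taken from the maximum of the first-derivative curve, and analyses were done in triplicate.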

[10] = Binding affinity to biotin labelled Influenza A virus nucleoprotein by surface plasmon resonance analysis

SMILES | Activity (Influenza A virus [1]) | Activity (Influenza A virus [2]) | fold change (FC) (Influenza A virus [3]) | Tm (Influenza A virus [4]) | inhibition (active/not active) (MDCK) | CC50 at 48 h [5] | selectivity ratio [6] | pIC50 (Influenza A virus [7]) | selectivity ratio at 18 h [8] | Tm (Influenza A virus [9]) | pKi [10]
CCOC(=O)C1=C[C@@H](OC(CC)CC)[C@H](NC(C)=O)[C@@H](N)C1 [OSELTAMIVIR] | Active | inactive | 260 |  |  |  |  |  |  |  | 
COc1ccc2cc(-c3c(C(=O)O)cc(Oc4ccc(N)cc4)cc3C(=O)O)ccc2c1 |  |  |  | 38 to 47 °C | Active | ≥ 10000 µM | 10 | 4.68 | 619 |  | 
COc1ccc2cc(C(CC(=O)O)CC(=O)O)ccc2c1 |  |  |  |  | inactive |  |  |  |  | 25 to 45 °C | 6.10

Reference: ChEMBL document CHEMBL4196106, “From Naproxen Repurposing to Naproxen Analogues and Their Antiviral Activity against Influenza A Virus” (J Med Chem, 2018)
